Experiments:
[1] = Binding affinity to bacterial His-tagged beta-lactamase OXA-48 expressed in Escherichia coli strain BL21Star(DE3)pRARE by surface plasmon resonance assay; parameters: species or system Bacteria
Summary of the method: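 His-tagged OXA-48 amine-coupled to a CM5 chip to around 5000 RU (enzyme at 25 μg/mL in 10 mM MES pH 5.5). Ten dilutions from 400 μM to 10.5 μM were injected for 30 s with 60 s dissociation (300 s for kinetic binders). Sensorgrams were double-referenced. Kd came from a steady-state model with Rmax fixed via a positive control.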

[2] = Inhibition of bacterial beta-lactamase OXA-48 expressed in Escherichia coli strain BL21Star(DE3)pRARE using nitrocefin as substrate; parameters: species or system Bacteria
Summary of the method: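 OXA-48 carried its native signal peptide and was purified from the periplasm. The assay ran at 25 °C in 100 mM sodium phosphate pH 7.0 with 50 mM NaHCO3 and 0.2 mg/mL BSA, against 25 μM nitrocefin. Velocities were taken from the linear range. IC50 came from a nonlinear fit of response versus log inhibitor concentration, with bottom and top fixed from controls.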

| SMILES | Kd [1] [µM] | IC50 [2] [µM] | pIC50 [2] |
| --- | --- | --- | --- |
| COC(=O)c1ccccc1-c1cccc(C(=O)O)c1 | 200 | 210 | 3.69 |
| NCCc1ccc(-c2cccc(C(=O)O)c2)cc1 | 970 | 1000 | 2.98 |
| CS(=O)(=O)c1cccc(-c2cccc(C(=O)O)c2)c1 | 150 | 120 | 3.91 |
| O=C(O)c1cccc(-c2ccccc2F)c1 | 170 | 130 | 3.89 |
| CC(=O)c1ccc(-c2cccc(C(=O)O)c2)cc1 | 280 | 380 | 3.42 |
| O=C(O)c1cccc(-c2ccccn2)c1 | 159 | 35 | 4.46 |
| CS(=O)(=O)NCc1ccc(-c2cccc(C(=O)O)c2)cc1 | 240 | 450 | 3.35 |
| O=C(O)c1cccc(-c2ccc(O)cc2)c1 | 170 | 470 | 3.33 |
| O=C(O)c1cccc(-c2cccc(F)c2)c1 | 240 | 130 | 3.88 |
| CS(=O)(=O)NCc1cccc(-c2cccc(C(=O)O)c2)c1 | 110 | 110 | 3.96 |
| COC(=O)c1cccc(-c2cccc(C(=O)O)c2)c1 | 144 | 260 | 3.59 |
| NC(=O)c1cccc(-c2cccc(C(=O)O)c2)c1 | 220 | 260 | 3.58 |
| NCCc1cccc(-c2cccc(C(=O)O)c2)c1 | 300 | 110 | 3.95 |
| NC(=O)c1ccc(-c2cccc(C(=O)O)c2)cc1 | 200 to 350 | 180 | 3.73 |
| Cc1nc(N)ncc1-c1cccc(C(=O)O)c1 | 113 | 350 | 3.46 |
| CS(=O)(=O)NCCc1cccc(-c2cccc(C(=O)O)c2)c1 | 200 | 370 | 3.43 |
| COc1ccccc1-c1cccc(C(=O)O)c1 | 123 | 250 | 3.6 |
| O=C(O)c1cccc(-c2ccc3cccnc3c2)c1 | 160 | 240 | 3.61 |
| CS(=O)(=O)c1ccc(-c2cccc(C(=O)O)c2)cc1 | 361 | 380 | 3.42 |
| O=C(O)c1cc(-c2ccc3ncccc3c2)cc(-c2ccc3ncccc3c2)c1 | 70 | 110 | 3.94 |
| O=C(O)c1cccc(-c2cccc(O)c2)c1 | 110 | 110 | 3.97 |
| O=C(O)c1cccc(-c2ccc(-c3nnn[nH]3)cc2)c1 | 70 | 36 | 4.48 |
| O=C(O)c1cccc(-c2ccc(F)cc2)c1 | 312 | 360 | 3.45 |
| O=C(O)c1cccc(-c2ccc3ccccc3c2)c1 | 400 | 110 | 3.98 |
| CC(=O)Nc1cccc(-c2cc(C(=O)O)cc(-c3cccc(NC(C)=O)c3)c2)c1 | 20 to 30 | 2.9 | 5.53 |
| CC(=O)NCCc1ccc(-c2cccc(C(=O)O)c2)cc1 | 190 | 520 | 3.28 |
| CC(=O)Nc1ccc(-c2cccc(C(=O)O)c2)cc1 | 290 | 450 | 3.35 |

| SMILES | Kd [1] [µM] | IC50 [2] [µM] | pIC50 [2] |
| --- | --- | --- | --- |
| O=C(O)c1cccc(-c2cccc(CO)c2)c1 | 230 | 900 | 3.04 |
| CC(=O)NCCc1cccc(-c2cccc(C(=O)O)c2)c1 | 170 | 230 | 3.64 |
| O=C(O)c1cccc(-c2ccc(NS(=O)(=O)c3ccccc3)cc2)c1 | 210 | 60 | 4.25 |
| NCc1ccc(-c2cccc(C(=O)O)c2)cc1 | 550 | 1400 | 2.85 |
| Cc1cccc(-c2cccc(C(=O)O)c2)c1 | 300 | 170 | 3.78 |
| O=C(O)c1cccc(-c2cncs2)c1 | 900 | 800 | 3.09 |
| O=C(O)c1cccc(-c2ccccc2O)c1 | 175 | 50 | 4.3 |
| O=C(O)c1cccc(-c2ccc3[nH]ccc3c2)c1 | 400 | 310 | 3.51 |
| CC(=O)NCc1cccc(-c2cccc(C(=O)O)c2)c1 | 130 | 130 | 3.89 |
| CC(=O)Nc1cccc(-c2cc(C(=O)O)cc(-c3ccc4ncccc4c3)c2)c1 | 49 to 60 | 2.9 | 5.54 |
| CC(=O)Nc1cccc(-c2cc(C(=O)O)cc(-c3ccncc3)c2)c1 | 70 | 100 | 3.99 |
| CC(=O)Nc1ccc(-c2cc(C(=O)O)cc(-c3ccc(NC(C)=O)cc3)c2)cc1 | 70 | 48 | 4.32 |
| COc1cccc(-c2cccc(C(=O)O)c2)c1 | 226 | 360 | 3.44 |
| NCc1cccc(-c2cccc(C(=O)O)c2)c1 | 800 | 600 | 3.22 |
| O=C(O)c1cccc(-c2cnc(-n3ccnc3)nc2)c1 | 1000 to 1160 | 1300 | 2.89 |
| CS(=O)(=O)Nc1ccc(-c2cccc(C(=O)O)c2)cc1 | 100 | 370 | 3.43 |
| Nc1ccc(-c2cccc(C(=O)O)c2)cc1 | 330 | 330 | 3.48 |
| COc1ccc(-c2cccc(C(=O)O)c2)cc1 | 250 | 150 | 3.82 |
| CSc1ccc(-c2cccc(C(=O)O)c2)cc1 | 1000 | 400 | 3.4 |
| CN(C)c1ccc(-c2cccc(C(=O)O)c2)cc1 | 220 | 390 | 3.41 |
| O=C(O)c1cccc(-c2cccc(-c3nnn[nH]3)c2)c1 | 70 | 60 | 4.24 |
| O=C(O)c1cccc(-c2cncnc2)c1 | 900 | 800 | 3.1 |
| CC(=O)Nc1cccc(-c2cccc(C(=O)O)c2)c1 | 100 | 35 | 4.45 |
| Cn1cccc1-c1cccc(C(=O)O)c1 | 590 | 500 | 3.3 |
| CC(=O)OCc1cccc(-c2cccc(C(=O)O)c2)c1 | 140 to 181 | 250 | 3.6 |
| Nc1ccc(-c2cccc(C(=O)O)c2)cn1 | 130 | 170 | 3.76 |
| Cc1ccccc1-c1cccc(C(=O)O)c1 | 170 | 90 | 4.05 |

From ChEMBL document CHEMBL4145487, “A focused fragment library targeting the antibiotic resistance enzyme - Oxacillinase-48: Synthesis, structural evaluation and inhibitor design” (Eur J Med Chem, 2018)
